Where a SMILES comes first, the peptide text is derived from it. [ ]: non-standard residue; d: D form. The star is where a group is joined. Orn = NCCC[C@H](N)C(=O)O; Cbz = O=C(OCc1ccccc1)*
Tests used:
Serine protease 1 [1] = target: T1, Serine protease 1 (Homo sapiens, UniProt P07477); experiment: Evaluated for the inhibition of trypsin.(no inhibition at 400 uM)
Outline: (§1)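 Trypsin (0.01 g/L stock in 0.001 N HCl) in 0.046 M Tris with 0.0115 M CaCl2, pH 8.1, inhibitor in 1% DMSO/water, 37 °C. Tosyl-L-arginine methyl ester (0.01 M stock) added, 2 min incubation, A247 change read over 10 min. Each inhibitor level run four times, five or more levels; IC50 from % inhibition plotted against log concentration.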

Kallikrein-1 = Kallikrein-1 (Homo sapiens, UniProt P06870); experiment: Inhibition of Kallikrein proteolytic enzyme
Sequence of Kallikrein-1 (P06870 whole entry): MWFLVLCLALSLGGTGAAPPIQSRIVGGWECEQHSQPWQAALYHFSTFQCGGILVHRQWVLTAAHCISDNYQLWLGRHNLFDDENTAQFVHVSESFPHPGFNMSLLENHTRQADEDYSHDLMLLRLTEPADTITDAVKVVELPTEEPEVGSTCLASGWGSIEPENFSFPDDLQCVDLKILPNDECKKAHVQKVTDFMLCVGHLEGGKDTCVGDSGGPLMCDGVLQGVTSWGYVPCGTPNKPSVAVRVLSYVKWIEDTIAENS
Outline: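 Human urinary kallikrein (0.3 units/mL stock) at 37 °C in 0.46 M Tris pH 8.0 containing 0.0115 M NaCl, inhibitor in 1% DMSO/water. Benzoylarginine ethyl ester (0.5 mM stock) substrate, 2 min incubation, absorbance change at 253 nm over 10 min. Quadruplicate measurements at ≥5 inhibitor concentrations; IC50 read from % inhibition vs log inhibitor concentration.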

Plasminogen [2] = target: T2, Plasminogen (Rattus norvegicus, UniProt Q01177); experiment: Inhibition of plasmin
T2 sequence (Q01177 97-581 limits assumed): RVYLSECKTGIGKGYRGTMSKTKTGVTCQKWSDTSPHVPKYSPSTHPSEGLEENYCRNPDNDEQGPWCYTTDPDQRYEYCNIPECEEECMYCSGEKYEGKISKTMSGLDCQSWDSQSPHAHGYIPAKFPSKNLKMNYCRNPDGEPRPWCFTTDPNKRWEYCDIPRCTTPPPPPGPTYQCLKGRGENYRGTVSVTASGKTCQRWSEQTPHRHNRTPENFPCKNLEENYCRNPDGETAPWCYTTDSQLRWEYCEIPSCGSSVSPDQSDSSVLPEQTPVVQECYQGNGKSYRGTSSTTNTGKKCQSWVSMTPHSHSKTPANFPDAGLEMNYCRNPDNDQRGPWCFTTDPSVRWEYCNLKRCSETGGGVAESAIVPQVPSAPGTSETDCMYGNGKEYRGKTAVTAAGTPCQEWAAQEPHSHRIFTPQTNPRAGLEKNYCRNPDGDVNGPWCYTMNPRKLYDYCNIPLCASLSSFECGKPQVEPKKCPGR
T2 sequence (Q01177 582-812 limits assumed): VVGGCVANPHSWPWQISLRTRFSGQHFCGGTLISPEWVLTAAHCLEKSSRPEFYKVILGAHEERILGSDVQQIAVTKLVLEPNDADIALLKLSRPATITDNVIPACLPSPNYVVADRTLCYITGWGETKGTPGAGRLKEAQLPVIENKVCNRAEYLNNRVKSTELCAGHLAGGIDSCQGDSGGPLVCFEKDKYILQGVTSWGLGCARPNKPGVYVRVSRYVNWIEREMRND
Outline: (§2)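 Plasmin (0.25 casein units/mL stock, in 50% glycerol/2 mM HCl with 5 g/L carbowax) in 0.5 M Tris pH 8.0 with 0.12 M NaCl, inhibitor added in 1% DMSO/water, 37 °C. D-Val-Leu-Lys p-nitroanilide (3.35 mM stock) added, 1 min incubation, then A405 change followed over 10 min. Four runs at ≥5 inhibitor concentrations; % inhibition vs log[I] gives IC50.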

Serine protease 1 [3] = target: T1, Serine protease 1; experiment: Evaluated for the inhibition of trypsin; outline: as §1
Plasminogen [4] = target: T2, Plasminogen; experiment: Evaluated for the inhibition of plasmin.( no inhibition at 400 uM); outline: as §2
Plasminogen [5] = target: T2, Plasminogen; experiment: Evaluated for the inhibition of plasmin.(no inhibition at 400 uM); outline: as §2

T1 sequence (P07477 whole entry): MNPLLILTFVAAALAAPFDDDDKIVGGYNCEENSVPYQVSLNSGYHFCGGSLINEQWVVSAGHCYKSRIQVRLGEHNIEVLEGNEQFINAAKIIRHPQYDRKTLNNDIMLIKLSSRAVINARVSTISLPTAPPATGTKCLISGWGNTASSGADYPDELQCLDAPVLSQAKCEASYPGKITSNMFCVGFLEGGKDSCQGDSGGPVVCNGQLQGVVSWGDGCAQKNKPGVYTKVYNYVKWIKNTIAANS

Structure (SMILES)	IC50 (Serine protease 1 [1]) [µM]	IC50 (Kallikrein-1) [µM]	IC50 (Plasminogen [2]) [µM]	IC50 (Serine protease 1 [3]) [µM]	IC50 (Plasminogen [4]) [µM]	IC50 (Plasminogen [5]) [µM]
CC(C)C[C@H](NC(=O)[C@H](Cc1ccccc1)NC(=O)OCc1ccccc1)C(=O)N[C@H](C=O)CCCCN (Cbz-Phe-Leu-Lys-aldehyde)	> 400	25.6	8.9	–	–	–
CC(C)C[C@H](NC(=O)OCc1ccccc1)C(=O)N[C@H](C(=O)N[C@H](C=O)CCCN=C(N)N)C(C)C (Cbz-Leu-Val-Arg-aldehyde)	–	11.2	10.2	81.4	–	–
CC(C)C[C@H](NC(=O)OCc1ccccc1)C(=O)N[C@H](C(=O)N[C@H](C=O)CCCCN)C(C)C (Cbz-Leu-Val-Lys-aldehyde)	> 400	14.8	18.5	–	–	–
CC(C)C[C@H](NC(=O)OCc1ccccc1)C(=O)N[C@@H](CC(C)C)C(=O)N[C@H](C=O)CCCCN (Cbz-Leu-Leu-Lys-aldehyde)	–	19	184	196	–	–
CC(C)C[C@H](NC(=O)OCc1ccccc1)C(=O)N[C@@H](CC(C)C)C(=O)N[C@H](C=O)CCCN (Cbz-Leu-Leu-[Orn]-aldehyde)	> 400	29.3	–	–	–	> 400

Further molecules by falling IC50 (Kallikrein-1), results first:

IC50 (Serine protease 1 [1]) [µM]	IC50 (Kallikrein-1) [µM]	IC50 (Plasminogen [2]) [µM]	IC50 (Serine protease 1 [3]) [µM]	IC50 (Plasminogen [4]) [µM]	IC50 (Plasminogen [5]) [µM]	Structure (SMILES)
> 400	112	242	–	–	–	CC(C)C[C@H](NC(=O)[C@H](Cc1ccccc1)NC(=O)OCc1ccccc1)C(=O)N[C@H](C=O)CCCN (Cbz-Phe-Leu-[Orn]-aldehyde)
> 400	82.4	–	–	> 400	–	CC(C)C[C@H](NC(=O)OCc1ccccc1)C(=O)N[C@@H](Cc1ccccc1)C(=O)N[C@H](C=O)CCCN (Cbz-Leu-Phe-[Orn]-aldehyde)
> 400	53.8	432	–	–	–	CC(C)C[C@H](NC(=O)OCc1ccccc1)C(=O)N[C@H](C(=O)N[C@H](C=O)CCCN)C(C)C (Cbz-Leu-Val-[Orn]-aldehyde)
–	36	128	164	–	–	CC(C)C[C@H](NC(=O)OCc1ccccc1)C(=O)N[C@@H](CC(C)C)C(=O)N[C@H](C=O)CCCN=C(N)N
–	33.3	79.9	107	–	–	CC(C)C[C@H](NC(=O)OCc1ccccc1)C(=O)N[C@@H](Cc1ccccc1)C(=O)N[C@H](C=O)CCCN=C(N)N (Cbz-Leu-Phe-Arg-aldehyde)
–	25.7	10.2	45.9	–	–	CC(C)C[C@H](NC(=O)[C@H](Cc1ccccc1)NC(=O)OCc1ccccc1)C(=O)N[C@H](C=O)CCCN=C(N)N (Cbz-Phe-Leu-Arg-aldehyde)
> 400	20.3	47	–	–	–	CC(C)C[C@H](NC(=O)OCc1ccccc1)C(=O)N[C@@H](Cc1ccccc1)C(=O)N[C@H](C=O)CCCCN (Cbz-Leu-Phe-Lys-aldehyde)

Reference: ChEMBL document CHEMBL1124970, “New leupeptin analogues: synthesis and inhibition data” (J Med Chem, 1990)
